# Screening data deposited in PubChem BioAssay by Sanford-Burnham Center for Chemical Genomics.
# SUMO1-SIM PPI = modulators of SUMO1 protein-protein interactions, primary screen, biochemical, uHTS. 360,000 compounds, 0.33% hits. AID 602429, 2012. inhibition, % at 20 µM. SUMO1 binding to a labelled peptide, TR-FRET, 1 h; in the data active = inhibition above about 37%
# Scp-1 inhibitor = Scp-1 phosphatase inhibitors, primary screen, biochemical, colorimetric, uHTS; Carboxy-terminal domain RNA polymerase II polypeptide A small phosphatase 1 (Homo …; Recombinant Scp1, phosphopeptide, malachite green phosphate absorbance; inhibition, % at 20 µM; 340,000 compounds, 0.88% hits; AID 493091, 2011;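 active = inhibition above about 50% at 20 µM, limit read from the data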;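 also: plate controls were DMSO wells with enzyme for no effect and wells lacking enzyme for full effect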
#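 Assay system: SCP-1 catalytic fragment, aa 76-261 | Buffer or medium: Tris acetate buffer pH 5.5 with MgCl2 and Tween-20 | Compound: One concentration, 20 µM, with 1.0% DMSO | Also added: Phospho 17-mer peptide substrate | Signal: Absorbance at 630 nm | Incubation: 45 min enzyme reaction at room temperature | Measure: % inhibition of SCP-1 phosphate liberation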
# DNMT1 block = human DNMT1 methyltransferase inhibitors, primary screen, biochemical, molecular beacon, fluorescence, HinP1I cleavage, uHTS | inhibition (reported as % activation of signal), % at 10 µM | 360,000 compounds, 0.83% hits; in the data active = inhibition above about 50%
# STEP inh = STEP phosphatase inhibitors, primary screen, biochemical, fluorescence intensity, uHTS; Tyrosine-protein phosphatase non-receptor type 5 (Homo sapiens), P54829; recombinant STEP, OMFP fluorogenic substrate; inhibition, % at 20 µM; 360,000 compounds, 0.25% hits; AID 588621, 2011;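 active = inhibition at 20 µM, scaled per plate between control wells, above about 37%, limit read from the data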;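 also: 0% = DMSO with enzyme and substrate and 100% = substrate only without enzyme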
# Target sequence (P54829 whole entry, looked up): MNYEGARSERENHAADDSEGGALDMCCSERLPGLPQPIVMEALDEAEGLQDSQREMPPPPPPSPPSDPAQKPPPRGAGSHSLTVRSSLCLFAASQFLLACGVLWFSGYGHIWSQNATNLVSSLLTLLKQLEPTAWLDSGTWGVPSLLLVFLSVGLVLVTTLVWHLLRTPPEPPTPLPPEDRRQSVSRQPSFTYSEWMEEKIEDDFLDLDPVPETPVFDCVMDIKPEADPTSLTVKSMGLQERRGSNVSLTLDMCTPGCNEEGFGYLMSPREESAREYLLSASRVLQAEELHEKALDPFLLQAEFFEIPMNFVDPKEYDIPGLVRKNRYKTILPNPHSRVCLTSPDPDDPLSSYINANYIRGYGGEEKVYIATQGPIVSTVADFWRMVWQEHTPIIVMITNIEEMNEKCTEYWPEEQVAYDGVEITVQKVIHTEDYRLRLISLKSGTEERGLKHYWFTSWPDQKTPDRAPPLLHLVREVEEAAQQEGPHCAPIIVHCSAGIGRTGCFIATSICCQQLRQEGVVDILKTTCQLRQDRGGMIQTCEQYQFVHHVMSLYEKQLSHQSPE
#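 Also added – OMFP at 25 µM · Test system – STEP tyrosine phosphatase · Technique – FITC-channel fluorescence of OMFP product · Schedule – 20 min at room temperature, dark · Evaluation – control-normalized % inhibition with plate pattern correction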
# LMPTP inh = LMPTP phosphatase inhibitors, primary screen, biochemical, fluorescence intensity, uHTS | 360,000 compounds, 0.22% hits | recombinant LMPTP-A, OMFP fluorogenic substrate | inhibition, % at 20 µM;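 active = compounds that cut the enzyme signal by at least half of the control window in the single-dose screen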;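 also: plate controls were DMSO wells with enzyme plus substrate for no effect and substrate without enzyme for full effect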
#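 Test system – LMPTP-A enzyme · Amount – LMPTP-A at 0.625 nM final in the reaction · Buffer or medium – Bis-Tris pH 6.0, DTT, detergent · Reagent – OMFP 400 µM · Doses – single 20 µM dose · Schedule – reaction 50 min, room temperature, dark · Detection – fluorescence intensity of OMFP turnover product · Evaluation – percent inhibition versus substrate-only and uninhibited controls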
# Beacon interf DR = spectral interference with molecular beacon fluorescence, dose response, artefact control for DNMT1 inhibitor project, biochemical, fluorescent molecular beacon; shares compounds with DNMT1 block; spectral interference counter-screen; IC50, µM; 200 tested, under 10 active; call rule not given here
# DNMT1 confirm = DNMT1 methyltransferase inhibitor retest, confirmation, biochemical, molecular beacon, fluorescence, single concentration; shares compounds with DNMT1 block; DNMT1 molecular beacon HinP1I cleavage; inhibition, % at 10 µM; 2,300 compounds, 8% hits; AID 602385, 2012;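 active = average inhibition of at least 30% in the single-concentration confirmation test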
# DNMT1 interf = beacon fluorescence artifact counter-screen. shares compounds with DNMT1 block. DNMT1 molecular beacon spectral interference counterscreen, fluorescence 485/520. activation (fluorescence interference), % at 10 µM. 2,300 compounds, 1% hits. AID 602387;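 active = activation of at least 30% at 10 µM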;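 also: DNMT1 catalytic domain with a HinP1I cleavage step and a FAM/dabcyl DNA beacon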
# * hit, by the source's call; . = no result shown. Only some compounds are listed: those with a hit (about 1.7% of all), similar ones and a draw of the others.
SMILES,SUMO1-SIM PPI,Scp-1 inhibitor,DNMT1 block,STEP inh,LMPTP inh,DNMT1 confirm,DNMT1 interf,others
O=C(COC(=O)c1ccccn1)NC(=O)c1ccccc1,-2,-3,1,-1,-1,.,.,
NS(=O)(=O)c1ccc(N=Nc2ccc(=O)[nH]c2O)cc1,22,86*,100*,85*,16,30,-1,Beacon interf DR=>99
Cc1cccc(CN2CCN(C3CN(Cc4cn(Cc5cccc(Cl)c5)nn4)S(=O)(=O)C3)CC2)c1 (centres undefined),1,.,.,.,-1,.,.,
Cc1oc2c(c1C(=O)c1ccc(Cl)cc1)C(=O)C(=O)c1ccccc1-2,16,0,74*,10,2,21,-9,Beacon interf DR=>99
CN(C)C(CNc1ccc(S(C)(=O)=O)cc1[N+](=O)[O-])c1ccccc1 (centres undefined),-39,2,2,1,-1,.,.,
COc1cccc(NC(=O)CN(C)C(=O)[C@@H]2CCCN2C(=O)c2cccs2)c1,4,-9,1,1,0,.,.,
COC(=O)c1ccc2nc(C3CCCCC3)c(Cc3ccc(C)cc3)n2c1,0,.,2,0,2,.,.,
Nc1[nH]c(C(=O)c2ccccc2)c(-c2ccc(Cl)cc2)c1C(=O)NCCc1c[nH]c2ccccc12,-1,.,.,.,1,.,.,
O=C(COC(=O)c1ccc(NS(=O)(=O)c2cccs2)cc1)NCc1ccco1,40*,92*,92*,30,50,71*,3,Beacon interf DR=>99
CCc1ccc(/C=N/N2CCN(c3ccccn3)CC2)cc1,-1,-11,75*,4,3,2,3,
Cc1cc(C)c2nc(N3CCCC(C(=O)NC4CCCC4)C3)sc2c1 (centres undefined),2,-9,4,2,2,.,.,
C=C(CC[C@@H](O)C(C)(C)O)[C@H]1CC[C@]2(C)[C@@H]1CCC1[C@@]3(C)CCC(=O)C(C)(C)C3CC[C@]12C (some centres undefined),2,4,-4,3,0,.,.,
CCCCN(C(=O)c1ccc(OC)c([N+](=O)[O-])c1)c1c(N)n(CCC)c(=O)[nH]c1=O,-12,-5,0,1,-1,.,.,
N/C(=N\OC(=O)CCCc1ccccc1)c1ccccc1,7,-6,3,-2,2,.,.,
OC(c1cccc(Cl)c1)c1nc(-c2cnc3ccccc3c2)cs1 (centres undefined),-14,.,-13,2,2,.,.,
CC1(C)CC2(CCCN(CC(O)(c3ccccc3)c3ccccc3)C2)CCO1 (centres undefined),2,-6,94*,1,1,4,3,
Cc1ccc(OCC(=O)Nc2sc3c(c2C#N)CC(C)(C)NC3(C)C)cc1,-1,-5,-1,3,0,.,.,
O=C(CCC(=O)c1ccc(Cl)cc1)OCn1nnc2ccccc2c1=O,-5,-6,-3,9,-1,.,.,
CCOC(=O)CCSCC(=O)Nc1nnc(C)s1,0,-4,1,2,-2,.,.,
COc1ccc(C(=O)NNC(=O)c2ccc(F)c(S(=O)(=O)N3CCOCC3)c2)cc1,-3,-3,3,-3,-1,.,.,
Cn1cc(/C=C/c2cc[n+](C)cc2)c2cc(F)ccc21,-85,37,60*,-14,-1,56*,53*,
